Source: ChEMBL document CHEMBL1141405, “Design and synthesis of novel sulfonamide-containing bradykinin hB2 receptor antagonists. 2. Synthesis and structure-activity relationships of alpha,alpha-cycloalkylglycine sulfonamides” (J Med Chem, 2007)

How the values were obtained:
[1] = molecular target: T1, B2 bradykinin receptor (Homo sapiens, UniProt P30411); experiment: Antagonist potency at human bradykinin B2 receptor assessed as effect on inositol monophosphate accumulation in CHOdhfr- cells; format: functional, cell-based; conditions: read-out: pA2 (converted)
T1 sequence (P30411 whole entry): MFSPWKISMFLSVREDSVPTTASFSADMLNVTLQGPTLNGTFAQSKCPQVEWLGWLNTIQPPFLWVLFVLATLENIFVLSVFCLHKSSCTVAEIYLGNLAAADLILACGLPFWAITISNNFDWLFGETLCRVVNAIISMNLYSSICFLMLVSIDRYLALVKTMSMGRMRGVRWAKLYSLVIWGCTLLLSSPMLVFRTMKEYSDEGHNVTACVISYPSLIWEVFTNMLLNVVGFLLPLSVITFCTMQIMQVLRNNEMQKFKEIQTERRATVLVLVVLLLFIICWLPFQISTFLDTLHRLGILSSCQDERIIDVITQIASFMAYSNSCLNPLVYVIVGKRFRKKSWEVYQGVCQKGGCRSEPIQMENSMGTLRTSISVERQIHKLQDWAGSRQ
In short: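 pA2 derived from antagonism of bradykinin-stimulated inositol monophosphate accumulation in CHOdhfr- cells stably transfected with the human B2 receptor.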

[2] = molecular target: T1, B2 bradykinin receptor; experiment: Displacement of [3H]BK from human bradykinin B2 receptor transfected in CHO cells; format: cell-based
In short: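 pKi from inhibition of specific [3H]-BK binding to membrane preparations of CHO cells stably transfected with the human B2 receptor.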

[3] = molecular target: T2, B1 bradykinin receptor (Homo sapiens, UniProt P46663); experiment: Binding affinity to human bradykinin B1 receptor
T2 sequence (P46663 whole entry): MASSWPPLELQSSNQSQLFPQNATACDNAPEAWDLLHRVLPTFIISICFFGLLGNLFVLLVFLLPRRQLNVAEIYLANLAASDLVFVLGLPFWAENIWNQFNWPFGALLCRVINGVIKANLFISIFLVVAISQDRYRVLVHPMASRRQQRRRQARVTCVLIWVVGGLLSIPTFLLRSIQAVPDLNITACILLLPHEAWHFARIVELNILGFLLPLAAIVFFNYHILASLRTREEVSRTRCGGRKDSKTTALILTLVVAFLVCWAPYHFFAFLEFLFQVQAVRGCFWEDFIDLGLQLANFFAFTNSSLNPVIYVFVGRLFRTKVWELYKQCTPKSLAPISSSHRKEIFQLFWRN

[4] = molecular target: T3, B2 bradykinin receptor (Cavia porcellus) (UniProt O70526); experiment: Effect on BK-induced hypotension in Dunkin Hartley guinea pig at 100 nmol/kg, it; format: functional
T3 sequence (whole entry): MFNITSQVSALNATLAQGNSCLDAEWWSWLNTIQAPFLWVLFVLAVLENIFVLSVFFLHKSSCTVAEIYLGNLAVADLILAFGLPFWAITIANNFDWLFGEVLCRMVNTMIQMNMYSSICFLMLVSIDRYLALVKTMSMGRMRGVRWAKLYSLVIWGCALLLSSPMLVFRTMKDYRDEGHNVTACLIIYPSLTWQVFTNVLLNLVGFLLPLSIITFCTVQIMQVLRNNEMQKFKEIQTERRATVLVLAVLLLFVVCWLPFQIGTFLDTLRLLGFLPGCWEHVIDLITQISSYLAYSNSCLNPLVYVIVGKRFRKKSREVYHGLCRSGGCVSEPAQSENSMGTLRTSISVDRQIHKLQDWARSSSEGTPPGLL
In short: (§1)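 Compound was given intratracheally to anaesthetized guinea pigs. Five min later, BK (10 nmol/kg iv) challenge was given and repeated every 30 min for 210 min. Blood pressure was monitored. Result is Σ%: residual BK response as % of basal, normalized to control at each observation time (5–210 min), expressed as % of theoretical maximum.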

[5] = molecular target: T3, B2 bradykinin receptor (Cavia porcellus); experiment: Inhibition of BK-induced bronchoconstriction in Dunkin Hartley guinea pig at 100 nmol/kg, it; format: functional; set-up: scale not given: the % may be the effect or the level left
In short: (§2)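 Compound was given intratracheally to anaesthetized guinea pigs. Five min later, BK (10 nmol/kg iv) challenge was given and repeated every 30 min for 210 min. Pulmonary insufflation pressure was monitored. Result is Σ%: residual BK response as % of basal, normalized to control at 5–210 min time points, expressed as % of theoretical maximum.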

[6] = molecular target: T3, B2 bradykinin receptor (Cavia porcellus); experiment: Effect on BK-induced hypotension in Dunkin Hartley guinea pig at 300 nmol/kg, it; format: functional; in short: as §1
[7] = molecular target: T3, B2 bradykinin receptor (Cavia porcellus); experiment: Inhibition of BK-induced bronchoconstriction in Dunkin Hartley guinea pig at 300 nmol/kg, it; format: functional; set-up: scale not given: the % may be the effect or the level left; in short: as §2

Structure (SMILES)	Kb [1]	Ki [2]	Ki [3]	Activity [4]	Activity [5]	Activity [6]	Activity [7]
Cc1cc(C)c2cccc(OCc3c(Cl)ccc(S(=O)(=O)NC4(C(=O)N5CCN(C(=O)[C@H](CCCC[N+](C)(C)C)[N+](C)(C)C)CC5)CCCC4)c3Cl)c2n1	6.31 nM	0.2 nM	> 10000 nM	–	–	–	–
CC(=O)N1CCC(NS(=O)(=O)c2ccc(Cl)c(COc3cccc4c(C)cc(C)nc34)c2Cl)(C(=O)N2CCN(C(=O)[C@@H](N)CCC[N+](C)(C)C)CC2)CC1	1.26 nM	0.158 nM	> 10000 nM	–	–	–	–
Cc1cc(C)c2cccc(OCc3c(Cl)ccc(S(=O)(=O)NC4(C(=O)N5CCN(C(=O)CCCCC[N+](C)(C)C)CC5)CCCC4)c3Cl)c2n1	5.01 nM	–	> 10000 nM	–	–	–	–
Cc1cc(C)c2cccc(OCc3c(Cl)ccc(S(=O)(=O)NC4(C(=O)N5CCN(C(=O)CCC[N+](C)(C)C)CC5)CCCC4)c3Cl)c2n1	2 nM	–	> 10000 nM	83%	65%	–	–
Cc1cc(C)c2cccc(OCc3c(Cl)ccc(S(=O)(=O)NC4(C(=O)N5CCN(C(=O)CCCCCNC(=N)N)CC5)CCCC4)c3Cl)c2n1	2 nM	1.26 nM	> 10000 nM	–	–	–	–
Cc1cc(C)c2cccc(OCc3c(Cl)ccc(S(=O)(=O)NC4(C(=O)N5CCN(C(=O)[C@@H](N)CCC[N+](C)(C)C)CC5)CCSCC4)c3Cl)c2n1	0.158 nM	0.0501 nM	> 10000 nM	89%	59%	–	–
Cc1cc(C)c2cccc(OCc3c(Cl)ccc(S(=O)(=O)NC4(C(=O)N5CCN(C(=O)[C@@H](N)CCC[N+](C)(C)C)CC5)CCN(C)CC4)c3Cl)c2n1	0.251 nM	0.0794 nM	> 10000 nM	86%	40%	–	–
Cc1cc(C)c2cccc(OCc3c(Cl)ccc(S(=O)(=O)NC4(C(=O)N5CCN(C(=O)[C@@H](N)CC[N+](C)(C)C)CC5)CCCC4)c3Cl)c2n1	2 nM	0.316 nM	> 10000 nM	87%	45%	–	–
Cc1cc(C)c2cccc(OCc3c(Cl)ccc(S(=O)(=O)NC4(C(=O)N5CCN(C(=O)CCCC[N+](C)(C)C)CC5)CCCC4)c3Cl)c2n1	1.58 nM	0.251 nM	> 10000 nM	–	–	–	–
Cc1cc(C)c2cccc(OCc3c(Cl)ccc(S(=O)(=O)NC4(C(=O)N5CCN(C(=O)C[C@@H](N)CCCNC(=N)N)CC5)CCCC4)c3Cl)c2n1	0.794 nM	–	> 10000 nM	100%	78%	–	–
Cc1cc(C)c2cccc(OCc3c(Cl)ccc(S(=O)(=O)NC4(C(=O)N5CCN(C(=N)NCCCN(C)C)CC5)CCCC4)c3Cl)c2n1	0.501 nM	0.631 nM	> 10000 nM	–	–	69%	24%
Cc1cc(C)c2cccc(OCc3c(Cl)ccc(S(=O)(=O)NC4(C(=O)N5CCN(C(=O)C[N+](C)(C)C)CC5)CCCC4)c3Cl)c2n1	5.01 nM	0.398 nM	> 10000 nM	91%	54%	–	–
Cc1cc(C)c2cccc(OCc3c(Cl)ccc(S(=O)(=O)NC4(C(=O)N5CCN(C(=O)C[C@@H](N)CCCN)CC5)CCCC4)c3Cl)c2n1	0.501 nM	0.631 nM	> 10000 nM	100%	46%	–	–
Cc1cc(C)c2cccc(OCc3c(Cl)ccc(S(=O)(=O)NC4(C(=O)N5CCN(C(=O)[C@H](CCCCN)[N+](C)(C)C)CC5)CCCC4)c3Cl)c2n1	1.58 nM	–	> 10000 nM	84%	39%	–	–
Cc1cc(C)c2cccc(OCc3c(Cl)ccc(S(=O)(=O)NC4(C(=O)N5CCN(C(=N)NCCC[N+](C)(C)C)CC5)CCCC4)c3Cl)c2n1	1.58 nM	0.398 nM	> 10000 nM	–	–	87%	17%
Cc1cc(C)c2cccc(OCc3c(Cl)ccc(S(=O)(=O)NC4(C(=O)N5CCN(C(=O)[C@@H](N)CCC[N+](C)(C)C)CC5)CCNCC4)c3Cl)c2n1	1.58 nM	0.501 nM	> 10000 nM	–	–	–	–
Cc1cc(C)c2cccc(OCc3c(Cl)ccc(S(=O)(=O)NC4(C(=O)N5CCN(C(=O)C[C@H](CCCN)[N+](C)(C)C)CC5)CCCC4)c3Cl)c2n1	1.26 nM	0.126 nM	> 10000 nM	94%	72%	–	–
Cc1cc(C)c2cccc(OCc3c(Cl)ccc(S(=O)(=O)NC4(C(=O)N5CCN(C(=O)C[C@@H](N)CCC[N+](C)(C)C)CC5)CCCC4)c3Cl)c2n1	1.58 nM	0.2 nM	> 10000 nM	96%	57%	–	–
Cc1cc(C)c2cccc(OCc3c(Cl)ccc(S(=O)(=O)NC4(C(=O)N5CCN(C(=O)[C@H](CCCCN(C)C)N(C)C)CC5)CCCC4)c3Cl)c2n1	3.16 nM	0.2 nM	> 10000 nM	–	–	–	–
Cc1cc(C)c2cccc(OCc3c(Cl)ccc(S(=O)(=O)NC4(C(=O)N5CCN(C(=O)[C@@H](N)CCCC[N+](C)(C)C)CC5)CCCC4)c3Cl)c2n1	1.26 nM	–	> 10000 nM	94%	35%	–	–
Cc1cc(C)c2cccc(OCc3c(Cl)ccc(S(=O)(=O)NC4(C(=O)N5CCN(C(=O)[C@H](CCCCNC(=N)N)[N+](C)(C)C)CC5)CCCC4)c3Cl)c2n1	0.631 nM	0.1 nM	> 10000 nM	90%	61%	–	–
Cc1cc(C)c2cccc(OCc3c(Cl)ccc(S(=O)(=O)NC4(C(=O)N5CCN(C(=O)[C@H](CCCN)[N+](C)(C)C)CC5)CCCC4)c3Cl)c2n1	0.501 nM	0.251 nM	> 10000 nM	82%	43%	–	–
Cc1cc(C)c2cccc(OCc3c(Cl)ccc(S(=O)(=O)NC4(C(=O)N5CCN(C(=O)[C@@H](N)CCCCN)CC5)CCCC4)c3Cl)c2n1	2 nM	0.316 nM	> 10000 nM	–	–	–	–
Cc1cc(C)c2cccc(OCc3c(Cl)ccc(S(=O)(=O)NC4(C(=O)N5CCN(C(=O)[C@H](CCC[N+](C)(C)C)[N+](C)(C)C)CC5)CCCC4)c3Cl)c2n1	2.51 nM	0.2 nM	> 10000 nM	–	–	–	–
Cc1cc(C)c2cccc(OCc3c(Cl)ccc(S(=O)(=O)NC4(C(=O)N5CCN(C(=O)[C@@H](N)CCC[N+](C)(C)C)CC5)CCCC4)c3Cl)c2n1	0.501 nM	0.0501 nM	> 10000 nM	100%	24%	–	–
